Source: PubChem
The list is not random: actives were taken first. Their share in the collection is about 1.5%.
Pyk2 oligo antag – antagonists of Pyk2 self-association, primary screen, Q293 cells, FERM NanoBiT luminescence, HTS; z-score (the deposit names both 25 µM and 10 µM); active compounds read low; Protein-tyrosine kinase 2-beta (Homo sapiens), Q14289; actives 0.83% (n = 99,000);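 active = Z-score of -3 or lower, scaled per plate to the spread of control and sample wells; inactive = z-score above -3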;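 note: negative z-score means lost luminescence so less FERM oligomerization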
Target sequence (Q14289 whole entry, looked up): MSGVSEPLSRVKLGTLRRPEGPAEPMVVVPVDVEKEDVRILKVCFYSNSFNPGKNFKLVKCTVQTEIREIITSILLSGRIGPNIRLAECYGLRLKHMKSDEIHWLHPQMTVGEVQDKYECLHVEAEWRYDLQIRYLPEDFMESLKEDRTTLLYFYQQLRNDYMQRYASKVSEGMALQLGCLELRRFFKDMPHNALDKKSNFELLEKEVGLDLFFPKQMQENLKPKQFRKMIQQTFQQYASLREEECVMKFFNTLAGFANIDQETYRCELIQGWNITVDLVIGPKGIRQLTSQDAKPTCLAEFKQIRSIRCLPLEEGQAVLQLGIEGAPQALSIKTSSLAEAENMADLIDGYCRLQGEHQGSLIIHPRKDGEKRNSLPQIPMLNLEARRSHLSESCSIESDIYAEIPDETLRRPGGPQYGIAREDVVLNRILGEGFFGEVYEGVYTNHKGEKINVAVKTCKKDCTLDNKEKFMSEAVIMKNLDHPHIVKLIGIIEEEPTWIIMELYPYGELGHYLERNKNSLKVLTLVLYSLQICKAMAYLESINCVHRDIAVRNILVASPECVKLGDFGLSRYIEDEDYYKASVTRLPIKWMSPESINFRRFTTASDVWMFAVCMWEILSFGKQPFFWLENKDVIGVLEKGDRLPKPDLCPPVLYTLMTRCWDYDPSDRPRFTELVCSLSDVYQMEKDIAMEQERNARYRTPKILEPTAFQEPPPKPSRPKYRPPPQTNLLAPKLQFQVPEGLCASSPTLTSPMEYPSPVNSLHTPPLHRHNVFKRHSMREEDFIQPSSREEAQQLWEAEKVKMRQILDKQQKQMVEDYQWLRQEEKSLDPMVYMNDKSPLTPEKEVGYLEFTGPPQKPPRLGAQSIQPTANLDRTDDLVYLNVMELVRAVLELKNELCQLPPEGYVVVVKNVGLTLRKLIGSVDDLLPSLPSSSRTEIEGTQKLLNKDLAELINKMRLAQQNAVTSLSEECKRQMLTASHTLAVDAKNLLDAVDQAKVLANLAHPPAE
Plk1 PBD FP – Plk1 polo box domain binding inhibitors, primary screen, biochemical, fluorescence polarization | Plk1 PBD phosphopeptide binding | Serine/threonine-protein kinase PLK1 (Homo sapiens), P53350 | actives 0.13% (n = 97,000) | inhibition, %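 (tested at about 20 µM)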; in the data active = inhibition above about 34%, passing the limit was not always enough
HEK293 NFkB inh – inhibitors of PMA/ionomycin-induced NF-kB reporter, primary screen, antigen receptor NF-kB inhibitor project, cell-based, HEK-293 luciferase reporter, luminescence | HEK-293 NF-kB luciferase reporter | inhibition, % at 3 µM | actives 0.21% (n = 62,000) | AID 465, 2006;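 active = inhibition above the mean of all tested compounds plus 3 SD, cut at about 40% in these data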;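 note: 0% = stimulated DMSO wells and 100% = 10 µM reference inhibitor 5653914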
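Signal: luciferase luminescence; Material: HEK-293 cells with stable firefly luciferase reporter driven by four HIV NF-kB elements; Probe or stimulus: PMA with ionomycin; Replication: tested once; Times: 1 h compound pretreatment, then 16 h stimulation at 37 °C, 5% CO2; Benchmarks: DMSO and 10 µM reference inhibitor; Evaluation: per-plate % inhibition versus controls.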
AP complement – alternative complement pathway inhibitors, primary screen, biochemical, ELISA, human serum, orthogonally pooled compounds | AID 1235, 2008 | inhibition, % at 5 µM | actives 0.08% (n = 62,000) | LPS-coated ELISA, C3 deposition; tested in compound mixtures;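 active = inhibition above 30% in each of the two pooled mixtures holding the compound, so the lower value exceeds 30%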;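 note: 0% = serum in Mg-EGTA without compound and 100% = EDTA serum blank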
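Test system: human serum alternative complement pathway, C3 deposition on LPS-coated wells; also added: Plate-bound LPS; doses: 5 µM per compound in ten-compound mixtures; schedule: 1 h at 37 °C; detection: Anti-C3 ELISA, OD 450 nm; evaluation: percent inhibition of C3 deposition onto LPS; repeats: two pool placements per compound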
PLK1 inh – human PLK1 kinase inhibitors, primary screen, biochemical, TR-FRET; actives 0.53% (n = 97,000); recombinant PLK1 kinase, TR-FRET peptide phosphorylation; inhibition, % at 10 µM; Serine/threonine-protein kinase PLK1 (Homo sapiens), P53350;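 active = inhibition of 50% or more in the single-concentration screen; inactive = inhibition below 50%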;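 note: 0% = DMSO max control and 100% = H-89 dihydrochloride min control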
HePTP inh – inhibitors of human HePTP phosphatase, primary screen, biochemical, absorbance, leukemia target; recombinant HePTP phosphatase activity, OD absorbance; inhibition, % at 20 µM; actives 0.64% (n = 110,000); AID 521, 2006; in the data active = inhibition above about 50%;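 note: plate controls were vehicle for no effect and reference inhibitor for full effect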
PBD redox DR – redox cycling hydrogen peroxide generation, dose response, artefact control for Plk1 PBD inhibitor project, biochemical; EC50, µM; 120 tested, under 10 active; AID 876, 2007; redox cycling H2O2 generation, DTT, counter-screen; shares compounds with Plk1 PBD FP; call rule not given here
An asterisk follows results filed as active; · = no result shown.

SMILES	Pyk2 oligo antag	Plk1 PBD FP	HEK293 NFkB inh	AP complement	PLK1 inh	HePTP inh	PBD redox DR
CN(C)S(=O)(=O)c1ccc(Nc2ccc(-c3ccc4c(c3)OCCO4)nn2)cc1	-2.1	-2	·	·	-17	·	·
COC(=O)c1c(-c2ccc(Cl)cc2)csc1N	·	·	·	·	·	4	·
CC1Cc2ccccc2N1C(=O)c1ccc2c(c1)nnn2C (centres undefined)	-0.72	50*	8	8	-6	9	>50
COc1cc(S(=O)(=O)N2CCCCCC2)ccc1-n1cnnn1	-0.3	38*	·	·	-2	·	>50
COc1ccc(Cn2c(=O)sc3ccccc32)cc1	-1.9	54*	3	0	-6	2	>50
Cn1c(NC(=O)c2ccccc2Br)cc(=O)n(C)c1=O	·	·	15	11	·	5	·
CCNC(=O)c1ccccc1NC(=O)c1cccc(S(=O)(=O)N2CCC(C)CC2)c1	-2.9	-9	-6	-1	8	0	·
COc1ccc(-c2cc(C(F)(F)F)n3nc(C(=O)OC(C)C)cc3n2)cc1OC	·	·	·	·	·	4	·
O=C(NC1(O)C(=O)c2ccccc2C1=O)c1ccccc1	0.11	82*	11	11	5	3	>50
COc1ccc2c3c(cccc13)NN=C2C	·	38*	7	-19	33	3	>50
Cc1cccc(NC(=S)NC(=O)C(C)(C)C)c1C	·	·	·	·	·	0	·
COc1ccc(CC2NCCC3(O)CCCCC23)cc1 (centres undefined)	0.79	39*	8	0	-16	13	>50
CN=C(Nc1ccc(Cl)cc1)SC1CC(=O)N(c2ccccc2F)C1=O (centres undefined)	·	·	·	·	·	6	·
O=C(CNS(=O)(=O)c1ccc(Br)s1)N1CCCC1	-0.66	44*	12	19	-3	12	>50
CCOc1ccc(-n2c(-c3ccccc3)n[nH]c2=S)cc1	·	·	·	·	·	3	·
CN(C)c1ccc(-c2nc3cc(NC(=O)c4ccccc4Br)ccc3o2)cc1	·	·	·	·	·	2	·
COc1c(OC(C)=O)ccc(/C=N\NC(=O)COc2cccc(Cl)c2)c1[N+](=O)[O-]	·	·	·	·	·	-7	·
O=C(CN1C(=O)c2ccccc2C1=O)N1CCN(c2nnc(-c3ccccc3)c3ccccc23)CC1	0.53	47*	8	·	-13	·	>50
O=C(O)c1cccc2c1-c1ccccc1/C2=N\O	·	·	·	·	·	4	·
O=C(O)COc1ccc(N2C(=O)c3ccc(C(=O)O)cc3C2=O)cc1	·	·	·	·	·	-6	·
COC(=O)C1=C(C)N(c2ccc(OC)cc2)C(=O)/C1=C\c1ccc(O)cc1	·	·	·	·	·	9	·
Fc1ccc(Cn2nnnc2CN2CCN(C3CCCC3)CC2)cc1	-0.11	45*	4	19	-5	3	>50
CCOc1nc(NCc2ccco2)nc(Nc2ccc(OC)cc2)n1	-2.5	2	5	9	10	11	·
CCn1ncc(CN2CCN(C(=O)Nc3ccccc3C(=O)OC)CC2)c1C	0.46	39*	20	8	-7	4	>50
